Experimental data reported in ChEMBL document CHEMBL1153817, “New resorcinol-anandamide "hybrids" as potent cannabinoid receptor ligands endowed with antinociceptive activity in vivo” (J Med Chem, 2009).
The source made the active and inactive calls. The rule behind the calls is not given here.

Columns and labels:
Cannabinoid receptor 2 [1] = biological target: T1, Cannabinoid receptor 2 (Homo sapiens, UniProt P34972); assay: Displacement of [3H]CP-55940 form human CB2 receptor expressed in HEK cells at 10 uM; format: cell-based; details: HEK293
Cannabinoid receptor 1 [2] = biological target: T2, Cannabinoid receptor 1 (Homo sapiens, UniProt P21554); assay: Displacement of [3H]CP-55940 form human CB1 receptor expressed in HEK cells at 10 uM; format: cell-based; details: HEK293
Cannabinoid receptor 1 [3] = biological target: T2, Cannabinoid receptor 1; assay: Binding affinity to human recombinant CB1 receptor expressed in african green monkey COS cells by radioligand binding assay; format: cell-based
COS = assay: Selectivity index, ratio of Ki for human CB2 receptor to Ki for human CB1 receptor expressed in african green monkey COS cells; format: cell-based
Summary of the method: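 Ki at COS-expressed human CB1 and CB2 each from [3H]CP-55,940 displacement (0.14 nM for CB1), IC50 converted via Cheng-Prusoff, mean of 3 experiments; index taken as ratio of the two Ki values.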

Cannabinoid receptor 2 [4] = biological target: T1, Cannabinoid receptor 2; assay: Binding affinity to human recombinant CB2 receptor expressed in african green monkey COS cells by radioligand binding assay; format: cell-based
Cannabinoid receptor 2 [5] = biological target: T3, Cannabinoid receptor 2 (Rattus norvegicus, UniProt Q9QZN9); assay: Binding affinity to CB2 receptor in rat brain membrane; format: cell membranes
T3 sequence (Q9QZN9 whole entry): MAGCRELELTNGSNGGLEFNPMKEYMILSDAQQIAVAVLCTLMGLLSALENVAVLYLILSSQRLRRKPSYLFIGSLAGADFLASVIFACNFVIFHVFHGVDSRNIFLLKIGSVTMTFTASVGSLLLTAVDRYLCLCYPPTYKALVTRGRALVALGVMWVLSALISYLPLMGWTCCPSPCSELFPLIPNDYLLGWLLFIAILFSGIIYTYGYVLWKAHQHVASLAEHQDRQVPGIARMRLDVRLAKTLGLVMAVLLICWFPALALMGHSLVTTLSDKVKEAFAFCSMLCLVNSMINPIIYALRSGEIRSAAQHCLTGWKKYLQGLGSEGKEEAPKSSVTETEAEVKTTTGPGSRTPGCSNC

Cannabinoid receptor 1 [6] = biological target: T4, Cannabinoid receptor 1 (Rattus norvegicus, UniProt P20272); assay: Binding affinity to CB1 receptor in rat brain membrane; format: cell membranes
Cannabinoid receptor 1 [7] = biological target: T4, Cannabinoid receptor 1; assay: Binding affinity to CB1 receptor in rat spleen membrane; format: cell membranes
Cannabinoid receptor 2 [8] = biological target: T3, Cannabinoid receptor 2; assay: Binding affinity to CB2 receptor in rat spleen membrane; format: cell membranes
Mus musculus [9] = assay: Antinociceptive activity against formalin-induced paw pain in mouse at 1 mg/kg, ip pretreated 15 mins before formalin challenge assessed after 30 to 45 mins; format: functional, organism-based; set-up: dose 1 mg/kg
Summary of the method: (§1)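 Formalin (1.25% in saline, 30 µL) injected into dorsal hind paw; mice randomised, n = 8-10 per group, one treatment each. Test drug given ip in 10% DMSO/saline 15 min pre-formalin; rimonabant or AM630 (1 mg/kg ip) given 5 min before test drug. Lifting, licking, shaking, flinching timed per 5 min over 60 min; one-way ANOVA with Bonferroni.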

Mus musculus [10] = assay: Antinociceptive activity against formalin-induced paw pain in mouse at 1 mg/kg, ip pretreated 15 mins before formalin challenge assessed after 30 to 45 mins in presence of CB2 receptor-antagonist AM630; format: functional, organism-based; set-up: dose 1 mg/kg; summary of the method: as §1
Mus musculus [11] = assay: Antinociceptive activity against formalin-induced paw pain in mouse at 1 mg/kg, ip pretreated 15 mins before formalin challenge assessed after 30 to 45 mins in presence of CB1 receptor-antagonist rimonabant; format: functional, organism-based; set-up: dose 1 mg/kg; summary of the method: as §1

T2 sequence (P21554 whole entry): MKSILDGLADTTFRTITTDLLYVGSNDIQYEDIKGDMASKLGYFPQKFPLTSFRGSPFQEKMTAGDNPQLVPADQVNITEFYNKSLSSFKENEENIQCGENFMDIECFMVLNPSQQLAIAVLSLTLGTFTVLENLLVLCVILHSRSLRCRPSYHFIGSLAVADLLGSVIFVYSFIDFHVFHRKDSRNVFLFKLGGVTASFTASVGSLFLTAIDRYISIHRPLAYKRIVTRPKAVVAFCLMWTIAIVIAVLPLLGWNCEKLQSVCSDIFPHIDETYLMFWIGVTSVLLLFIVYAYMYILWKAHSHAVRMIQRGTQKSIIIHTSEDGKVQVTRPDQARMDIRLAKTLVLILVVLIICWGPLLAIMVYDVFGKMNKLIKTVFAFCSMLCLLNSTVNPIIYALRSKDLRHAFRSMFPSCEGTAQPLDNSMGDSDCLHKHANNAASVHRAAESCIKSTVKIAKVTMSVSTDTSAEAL
T1 sequence (P34972 whole entry): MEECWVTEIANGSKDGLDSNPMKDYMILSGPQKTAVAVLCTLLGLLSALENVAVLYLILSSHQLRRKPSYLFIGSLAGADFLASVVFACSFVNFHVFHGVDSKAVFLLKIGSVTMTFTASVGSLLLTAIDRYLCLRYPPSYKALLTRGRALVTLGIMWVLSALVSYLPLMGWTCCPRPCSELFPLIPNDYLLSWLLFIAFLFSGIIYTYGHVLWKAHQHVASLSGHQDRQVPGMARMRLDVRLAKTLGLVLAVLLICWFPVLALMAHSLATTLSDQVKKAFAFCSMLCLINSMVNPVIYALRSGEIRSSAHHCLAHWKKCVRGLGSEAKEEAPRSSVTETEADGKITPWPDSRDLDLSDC
T4 sequence (P20272 whole entry): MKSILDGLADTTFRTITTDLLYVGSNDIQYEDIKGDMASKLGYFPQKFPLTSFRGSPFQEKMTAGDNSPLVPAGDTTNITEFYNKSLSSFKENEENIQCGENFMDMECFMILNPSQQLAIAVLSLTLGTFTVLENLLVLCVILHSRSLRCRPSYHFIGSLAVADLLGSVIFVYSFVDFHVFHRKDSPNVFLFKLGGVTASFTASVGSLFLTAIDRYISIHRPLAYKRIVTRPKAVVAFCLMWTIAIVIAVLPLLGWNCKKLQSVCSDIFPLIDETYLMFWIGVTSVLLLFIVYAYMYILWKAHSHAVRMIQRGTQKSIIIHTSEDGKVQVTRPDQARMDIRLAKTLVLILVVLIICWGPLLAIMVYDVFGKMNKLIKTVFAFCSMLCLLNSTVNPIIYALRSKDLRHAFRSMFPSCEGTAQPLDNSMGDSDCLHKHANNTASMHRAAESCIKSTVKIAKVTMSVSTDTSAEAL

| Compound | Activity (Cannabinoid receptor 2 [1]) | Activity (Cannabinoid receptor 1 [2]) | Ki (Cannabinoid receptor 1 [3]; read-out: Ki) | Ratio Ki (COS) | Ki (Cannabinoid receptor 2 [4]; read-out: Ki) | IC50 (Cannabinoid receptor 2 [5]) | IC50 (Cannabinoid receptor 1 [6]) | IC50 (Cannabinoid receptor 1 [7]) | IC50 (Cannabinoid receptor 2 [8]) | Ki (Cannabinoid receptor 1 [3]; cos) | Ki (Cannabinoid receptor 1 [3]; read-out: pKi (converted)) | Ki (Cannabinoid receptor 2 [4]; cos) | Ki (Cannabinoid receptor 2 [4]; read-out: pKi (converted)) | Activity (Mus musculus [9]) | Activity (Mus musculus [10]) | Activity (Mus musculus [11]) |
| --- | --- | --- | --- | --- | --- | --- | --- | --- | --- | --- | --- | --- | --- | --- | --- | --- |
| CCCCOc1cc(O)cc(OCCCCCCCCCCC(=O)NC2CC2)c1 | > 50% | > 50% | 280 nM | 2300 nM | 120 nM |  |  |  |  |  |  |  |  |  |  |  |
| O=C(CCCCCCCCCCOc1cc(O)cc(O)c1)NCC1CC1 | > 50% | > 50% |  |  |  | > 10000 nM | > 10000 nM | > 10000 nM | > 10000 nM | Not Active | 10000 nM | Not Active | 10000 nM |  |  |  |
| CCCCCCC(C)(C)c1cc(O)cc(OCCCCCCCCCCC(=O)NC2CC2)c1 | > 50% | > 50% | 21 nM | 2700 nM | 7.9 nM |  |  |  |  |  |  |  |  |  |  |  |
| CCCCCCC(C)(C)c1cc(O)cc(OCCCCCCCCCCCC(=O)NC2CC2)c1 | > 50% | > 50% | 170 nM | 8500 nM | 20 nM |  |  |  |  |  |  |  |  |  |  |  |
| CCCCCc1cc(O)cc(OCCCCCCCCCCC(=O)NC2CC2)c1 |  |  |  | 400 nM |  |  |  |  |  |  |  |  |  |  |  |  |
| CCCCCCC(C)(C)c1cc(O)cc(OCCCCCCCC(=O)NCC2CC2)c1 | > 50% | > 50% | 100 nM | 2900 nM | 34 nM |  |  |  |  |  |  |  |  |  |  |  |
| O=C(CCCCCCCCCCOc1cc(O)cc(O)c1)NCCO | > 50% | > 50% |  |  |  | > 10000 nM | > 10000 nM | > 10000 nM | > 10000 nM | Not Active | 10000 nM | Not Active | 10000 nM |  |  |  |
| CCCCCCC(C)(C)c1cc(O)cc(OCCCCCCCC(=O)NC2CC2)c1 | > 50% | > 50% | 5.6 nM | 700 nM | 7.9 nM |  |  |  |  |  |  |  |  | Active | inactive | inactive |
| CCCCCCC(C)(C)c1cc(O)cc(OCCCCCCCCCCC(=O)NCCc2ccc(O)c(O)c2)c1 | > 50% | > 50% | 3400 nM | 700 nM | 5000 nM |  |  |  |  |  |  |  |  |  |  |  |
| CCCCCCC(C)(C)c1cc(O)cc(OCCCCCCCCCCC(=O)NCCO)c1 | > 50% | > 50% | 310 nM | 10300 nM | 30 nM |  |  |  |  |  |  |  |  |  |  |  |
| CCCCCCC(C)(C)c1cc(O)cc(OCCCCCCCCCCC(=O)NCc2ccc(O)c(OC)c2)c1 | > 50% | > 50% | 2820 nM | 5500 nM | 510 nM |  |  |  |  |  |  |  |  |  |  |  |
| CCCCCCCOc1cc(O)cc(OCCCCCCCCCCC(=O)NC2CC2)c1 | > 50% | > 50% | 2220 nM | 10600 nM | 210 nM |  |  |  |  |  |  |  |  |  |  |  |
| CC(C)CCOc1cc(O)cc(OCCCCCCCCCCC(=O)NCC2CC2)c1 | > 50% | > 50% | 2300 nM | 11500 nM | 200 nM |  |  |  |  |  |  |  |  |  |  |  |
| CCCCOc1cc(O)cc(OCCCCCCCCCCC(=O)NCCO)c1 | > 50% | > 50% | 2410 nM | 1500 nM | 1620 nM |  |  |  |  |  |  |  |  |  |  |  |
| CCCCCCC(C)(C)c1cc(O)cc(OCCCCCCCCCCCC(=O)NCC2CC2)c1 | > 50% | > 50% | 5400 nM | 9000 nM | 600 nM |  |  |  |  |  |  |  |  |  |  |  |
| CCCCCCC(C)(C)c1cc(O)cc(OCCCCCCCC(=O)NCCO)c1 | > 50% | > 50% | 56 nM | 400 nM | 160 nM |  |  |  |  |  |  |  |  |  |  |  |
| CCCCCCCOc1cc(O)cc(OCCCCCCCCCCC(=O)NCCO)c1 | > 50% | > 50% | 3070 nM | 1300 nM | 2420 nM |  |  |  |  |  |  |  |  |  |  |  |
| O=C(CCCCCCCCCCOc1cc(O)cc(O)c1)NC1CC1 | > 50% | > 50% |  |  |  | > 10000 nM | > 10000 nM | > 10000 nM | > 10000 nM | Not Active | 10000 nM | Not Active | 10000 nM |  |  |  |
| CCCCCCC(C)(C)c1cc(O)cc(OCCCCCCCCCCCC(=O)NCCO)c1 | > 50% | > 50% | 820 nM | 10300 nM | 80 nM |  |  |  |  |  |  |  |  |  |  |  |
| CC(C)CCOc1cc(O)cc(OCCCCCCCCCCC(=O)NC2CC2)c1 | > 50% | > 50% | 220 nM | 1700 nM | 130 nM |  |  |  |  |  |  |  |  |  |  |  |
| CCCCCCC(C)(C)c1cc(O)cc(OCCCCCCCCCCC(=O)NCC2CC2)c1 | > 50% | > 50% | 1000 nM | 28600 nM | 35 nM |  |  |  |  |  |  |  |  |  |  |  |
| CC(C)CCOc1cc(O)cc(OCCCCCCCCCCC(=O)NCCO)c1 | > 50% | > 50% | 2880 nM | 5100 nM | 570 nM |  |  |  |  |  |  |  |  |  |  |  |
